Data set [1] relates to Severe acute respiratory syndrome coronavirus 2. The data set can be described thus: Binding affinity to 5'-CY5-labelled SARS-CoV-2 frameshift element RNA by MST analysis. In a few lines:
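Single-concentration MST screen against 5′-Cy5-labelled FSE RNA at 100 μM compound. A hit required an MST shift greater than 3SD of the DMSO signal, with the lead compound as positive control.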

Data set [2] has the same test system. The data set can be described thus: Binding affinity to 5'-CY5-labelled SARS-CoV-2 frameshift element RNA by SPR analysis. Summed up: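 Single-concentration SPR at 100 μM compound over immobilized FSE RNA, with the lead compound as positive control.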
For data set [3] the test system is unchanged. The data set can be described thus: Binding affinity to SARS-CoV-2 frameshift element RNA assessed as thermal stability by measuring change in melting temperature of RNA by circular dichroism analysis. In a few lines: (§1)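 FSE RNA thermal melt with compound at 150 or 500 μM. Tm was taken from first-derivative melting curves and reported as ΔTm.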
On the technique in general: Circular dichroism is widely used to follow secondary structure.

For data set [4], the system named is Reticulocyte. The data set can be described thus: Binding affinity to wild-type Rous sarcoma virus frameshift element RNA pseudoknot sequence transfected with Renilla/Firefly luciferase in rabbit reticulocyte lysate assessed as translation by measuring ratio of renilla luminescence by dual-luciferase reporter assay. It is filed as subcellular. In a few lines: (§2)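 In vitro frameshifting reporter with the SARS-CoV-2 or RSV pseudoknot placed between Renilla (0 frame) and firefly (−1 frame) luciferases. Frameshifting was the luminescence ratio. Frameshifting and translation were normalized to WT plus DMSO. Controls were a 5′ stop codon, a 3′ stop codon and a same-frame construct. Data are mean ± SD, n = 3.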

For data set [5], the system named is Reticulocyte. The data set can be described thus: Binding affinity to wild-type SARS-CoV-2 frameshift element RNA pseudoknot sequence transfected with Renilla/Firefly luciferase in rabbit reticulocyte lysate assessed as translation by measuring ratio of renilla luminescence by dual-luciferase reporter assay. The settings on record: Severe acute respiratory syndrome coronavirus 2. Type of data set: subcellular. Summed up:
as §2

In data set [6] the test system is MCF7. In words: Cytotoxicity against human MCF7 cells assessed as reduction in cell viability upto 100 uM measured after 48 hrs by Cell-titer Glo luminescent assay. It is filed as toxicity, cell-based. The settings on record: mcf7, 48 h. In a few lines:
(§3)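 MCF-7 cell viability after 48 h compound exposure.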

Data set [7] deals with Reticulocyte. In words: Binding affinity to wild-type Rous sarcoma virus frameshift element RNA pseudoknot sequence transfected with Renilla/Firefly luciferase in rabbit reticulocyte lysate assessed as reduction in frameshifting by dual-luciferase reporter assay relative to control. It is filed as subcellular. Also on record: scale not given: the % may be the effect or the level left. In a few lines: as §2
(In general: A reporter such as luciferase makes a cellular process visible.)

The subject of data set [8] is Reticulocyte. The data set can be described thus: Binding affinity to wild-type SARS-CoV-2 frameshift element RNA pseudoknot sequence transfected with Renilla/Firefly luciferase in rabbit reticulocyte lysate assessed as reduction in frameshifting by dual-luciferase reporter assay relative to control. Also on record: scale not given: the % may be the effect or the level left. The settings on record: Severe acute respiratory syndrome coronavirus 2. Type of data set: subcellular. Summed up:
as §2

In data set [9] the test system is Reticulocyte. The data set can be described thus: Binding affinity to wild-type Rous sarcoma virus frameshift element RNA pseudoknot sequence transfected with Renilla/Firefly luciferase in rabbit reticulocyte lysate assessed as frameshifting by measuring ratio of renilla/firefly luminescence by dual-luciferase reporter assay. Type of data set: subcellular. In a few lines: as §2

The test system of data set [10] is Reticulocyte. In words: Binding affinity to wild-type SARS-CoV-2 frameshift element RNA pseudoknot sequence transfected with Renilla/Firefly luciferase in rabbit reticulocyte lysate assessed as frameshifting by measuring ratio of renilla/firefly luminescence by dual-luciferase reporter assay. The settings on record: Severe acute respiratory syndrome coronavirus 2. It is filed as subcellular. Summed up:
as §2

Data set [11] deals with Reticulocyte. The data set can be described thus: Binding affinity to wild-type Rous sarcoma virus frameshift element RNA pseudoknot sequence transfected with Renilla/Firefly luciferase in rabbit reticulocyte lysate assessed as inhibition of translation by dual-luciferase reporter assay relative to control. The settings on record: concentration not given here. Type of data set: subcellular. Summed up:
as §2

The test system of data set [12] is Severe acute respiratory syndrome coronavirus 2. In words: Binding affinity to 5'-CY5-labelled SARS-CoV-2 frameshift element RNA at 50 uM by MST analysis.
Data set [13] has the same test system. In words: Binding affinity to SARS-CoV-2 frameshift element RNA at 150 uM by water ligand observed gradient spectroscopic analysis. In a few lines:
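WaterLOGSY NMR of 150 μM compound, alone and with 5 μM unlabelled FSE RNA. N-methyl-L-valine served as internal non-binding control, and a phase inversion of ligand peaks was read as binding.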

Data set [14] is described as follows: Binding affinity to 5'-CY5-labelled SARS-CoV-2 frameshift element RNA assessed as dissociation constant by MST analysis. Also on record: species or system Severe acute respiratory syndrome coronavirus 2. In a few lines:
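MST titration of the compound (4.9–500 μM) into 5′-Cy5-labelled FSE RNA. KD was fitted from T-jump values.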

In data set [15] the test system is Severe acute respiratory syndrome coronavirus 2. The data set can be described thus: Binding affinity to SARS-CoV-2 frameshift element RNA assessed as thermal stability by measuring change in melting temperature of RNA at 500 uM by circular dichroism analysis. Summed up: as §1
Data set [16] concerns MCF7. In words: Inhibition of programmed -1 ribosomal frameshifting in human MCF7 cells harboring pCherryGFP-Inframe-noFSE plasmid assessed as inhibition of GFP expression incubated for 30 mins by fluorescence microscopic analysis. Type of data set: functional, cell-based. Summed up: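 MCF-7 cells were treated with compound at various concentrations and transfected with an mCherry–FSE–GFP reporter: WT, a stop-codon negative control, or an in-frame no-FSE plasmid. GFP expression was the read-out, compared with a DMSO (0 μM) control. Data are mean ± SD of three independent experiments.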

Data set [17] deals with Severe acute respiratory syndrome coronavirus 2. In words: Binding affinity to SARS-CoV-2 frameshift element RNA assessed as thermal stability by measuring change in melting temperature of RNA at 150 uM by circular dichroism analysis. In a few lines:
as §1

The test system is the same in data set [18]. In words: Binding affinity to 5'-Cy5-labelled SARS-CoV-2 frameshift element RNA at 10 uM by microarray-based fluorescence analysis.
The nature of data set [19]: Cytotoxicity against human MCF7 cells assessed as cell viability at 50 uM measured after 48 hrs by Cell-titer Glo luminescent assay relative to control. The settings on record: read-out: Activity. It is filed as toxicity, cell-based. Summed up:
as §3

The nature of data set [20]: Binding affinity to 5'-biotin-labelled SARS-CoV-2 frameshift element RNA assessed as dissociation constant by SPR analysis. Also on record: species or system Severe acute respiratory syndrome coronavirus 2. Summed up: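 5′-Biotin FSE RNA was captured on a streptavidin-coated SPR surface. Compound was injected at 15.6–1000 μM, and KD came from steady-state fitting to a 1:1 Langmuir model. Stoichiometry was estimated from Rmax and the molecular ratio.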
A general note: SPR reads the build-up and loss of mass on a sensor chip optically.

One may read the ΔTm as the shift of the melting midpoint relative to a reference. The term inhibition denotes the percentage by which the read-out fell short of the control. By Kd is commonly meant the constant that tells how readily two partners part at equilibrium.

Molecules are shown by their SMILES. Activity calls are given as the source filed them. The calls are words filed in the database; no cut-off is given here.

In the case of `COc1ccc(-c2nc(NCCN3CCOCC3)c3cc(C(F)(F)F)ccc3n2)cc1`, in data set [1], the outcome was Active. For the same compound, in data set [2], the result was inactive.
As for `COc1ccc(-c2nc(NCCN3CCN(C)CC3)c3ccccc3n2)cc1`, the result in data set [1] and in [2] was Active.
For `COc1ccc(-c2nc(NCCS(=O)(=O)N3CCOCC3)c3ccccc3n2)cc1`, the outcome in [1] was inactive. For the same compound, the result in data set [2] was Active.
On to `CCN(CCN1CCOCC1)c1nc(-c2ccc(OC)cc2)nc2ccccc12`, for which the result in [1] was inactive. The outcome in data set [2] was Active.
In the same order, the values of `COc1ccc(F)cc1COc1ccc(-c2nc(NCCN3CCOCC3)c3ccccc3n2)cc1` are “inactive” and “inactive”.
Taken in the same sequence, the figures for `COc1ccc(-c2nc(NCCN3CCOCC3)c3ccc(-c4cn[nH]c4)cc3n2)cc1` were “Active” and “Active”.
As to `CCNCC1CCN(c2c(F)cc3c(=O)c(C(=O)O)cn(CC)c3c2F)C1` (stereo not drawn) [MERAFLOXACIN], in [3], the ΔTm was -3.7 °C. In data set [1], the result was Active. Further, the Ratio in data set [4] came out at 0.7; in [5] it was 0.9; in [9], 0.59; in data set [10] it was 0.21. The results for the Activity result in [6], in data set [7] and in data set [8] were “Non-Toxic”, 41% and 79%, respectively. In data set [11], the inhibition stood at 30%.
Take `COc1ccc(-c2nc(NCCN3CCOCC3)c3cc(-c4ccc(S(N)(=O)=O)cc4)ccc3n2)cc1`: in data set [1], the outcome was inactive. For the same compound, the outcome in data set [2] was Active.
With `COc1ccc(-c2nc(NCCN3CCOCC3)c3ccc(OC)cc3n2)cc1`, the outcome in [1] and in data set [2] was Active.
Regarding `COc1ccc(-c2nc(NCCN3CCOCC3)c3ccc(-c4ccc(S(N)(=O)=O)cc4)cc3n2)cc1`, the outcome in data set [1] and in [2] was inactive.
Regarding `COc1ccc(-c2nc(NCCN3CCOCC3)c3cc(-c4cn[nH]c4)ccc3n2)cc1`, the result in data set [1] was inactive. Moreover, the result in data set [2] was Active.
`COc1ccc(-c2nc(NCCN3CCOCC3)c3c(OC)cccc3n2)cc1`: the outcome in data set [1] was inactive. The result in [2] was Active.
In the case of `CCOC(=O)c1cccc(Nc2nc(-c3cccnc3)nc3ccccc23)c1`, the result in data set [12] and in data set [13] was inactive.
As to `COc1ccc(-c2nc(N3CC(N4CCOCC4)C3)c3ccccc3n2)cc1`, in data set [1], the outcome was inactive. For the same compound, the result in data set [2] was Active.
Consider `COc1ccc(-c2nc(NCCCN3CCC(N4CCCCC4)CC3)c3ccccc3n2)cc1`, for which the result in data set [12] and in [13] was inactive.
`CC#CCOc1ccc(-c2nc(NCCN3CCOCC3)c3ccccc3n2)cc1`: the result in [1] and in [2] was inactive.
With `CCOC(=O)c1ccccc1NC(=O)N1CCCN(Cc2csc(C)n2)CC1`, the ΔTm in data set [3] came to 2.2 °C. Also, the result in [1] was Active. Also, the Ratio in data set [4] was found to be 0.96; in data set [5], 1.01; in data set [9], 1.13; in data set [10] it was 1.02.
Turning to `FC(F)(F)c1ccc(-c2nc(NCCN3CCOCC3)c3ccccc3n2)cc1`, the result in [1] was inactive. Also, in data set [2], the outcome was Active.
Regarding `COc1ccc(-c2nc(NCCN3CCOCC3)c3ccc(C(F)(F)F)cc3n2)cc1`, the result in [1] was Active. Also, in data set [2], the outcome was inactive.
Regarding `COc1ccc(-c2nc(NCCN3CCOCC3)c3cc([N+](=O)[O-])ccc3n2)cc1`, the result in [1] and in [2] was inactive.
As to `COc1ccc(-c2nc(NCCN3CCOCC3)c3cccc(OC)c3n2)cc1`, the result in data set [1] was inactive. Further, in data set [2], the result was Active.
For the compound `COc1ccc(-c2nc(NCCN3CCOCC3)c3cc(-c4ccc(N5CCOCC5)c(C)c4)ccc3n2)cc1`, the outcome in [1] was inactive. Moreover, in data set [2], the result was Active.
On to `COc1cccc(-c2nc(NCCN3CCOCC3)c3ccccc3n2)c1`, for which the result in data set [1] and in data set [2] was inactive.
With `COc1ccc(-c2nc(NCCN3CCOCC3)c3ccc([N+](=O)[O-])cc3n2)cc1`, the result in [1] and in data set [2] was inactive.
Regarding `COc1ccccc1-c1nc(NCCN2CCOCC2)c2ccccc2n1`, the outcome in data set [1] was inactive. Besides, the result in data set [2] was Active.
For `COc1ccc(-c2nc(NCCN3CCOCC3)c3cc(OC)c(OC)cc3n2)cc1`, the result in [1] and in data set [2] was Active.
With `O=[N+]([O-])c1ccc(-c2nc(NCCN3CCOCC3)c3ccccc3n2)cc1`, the result in data set [1] and in data set [2] was inactive.
For the compound `COc1ccc(-c2nc(NCCN3CCOCC3)c3ccccc3n2)cc1`, the outcome in data set [1], in data set [18], in [13] and in data set [2] was Active. Also, the Ratio in data set [4] turned out to be 0.77; in [5], 1.35; in data set [9], 1.21; in data set [10], 0.99. The Kd was 139 µM in data set [14] and 147 µM in data set [20]. The values for the ΔTm in data set [15] and in data set [17] were -4.5 °C and -2.5 °C, respectively. The inhibition entry in [16] was “inactive”. In [19], the viability at 48 h, 50 µM was found to be 91.6%.
Turning to `COc1ccc(-c2nc(NCCN3CCOCC3)c3cc(OC)ccc3n2)cc1`, the outcome in data set [1] and in data set [2] was Active. Besides, the Ratio was 0.82 in [4], 0.98 in data set [5], 1.13 in [9] and 0.98 in [10]. Further, in data set [19], the viability at 48 h, 50 µM was determined as 95.6%. In addition, the dissociation constant (Kd) in data set [20] stood at 60 µM.

Values taken from ChEMBL document CHEMBL5247673, “Discovery of Small Molecules Targeting the Frameshifting Element RNA in SARS-CoV-2 Viral Genome” (ACS Med Chem Lett, 2023).
